# Test results reported in ChEMBL document CHEMBL4330145, “Discovery of the Cyclic Lipopeptide Gacamide A by Genome Mining and Repair of the Defective GacA Regulator in Pseudomonas fluorescens Pf0-1” (2019).
# Active and inactive are the calls of the source. No cut-off for these calls is given here.
# Tests used:
# Staphylococcus aureus [1] = experiment: Antibacterial activity against Staphylococcus aureus isolate 133 after 24 hrs by agar diffusion assay; type: functional, organism-based
# Method in brief: (§1)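 Plates of Columbia agar with 5% sheep blood were overlaid with 3 mL tryptic soy soft agar seeded with a TSB suspension of the test strain. Compound was diluted in DMSO to 1 mg/mL, and 3 μL was spotted on the agar surface. The inhibition-zone diameter was measured after 24 h at 37 °C. Clinical isolates were kept on Mueller−Hinton or blood agar.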
# [2] = system: Staphylococcus epidermidis; experiment: Antibacterial activity against methicillin-resistant Staphylococcus epidermidis isolate LT-1324 after 24 hrs by agar diffusion assay; type: functional, organism-based
# Method in brief: (§2)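 Agar diffusion: 5% sheep blood Columbia agar plates overlaid with 3 mL tryptic soy soft agar seeded with a TSB suspension of the clinical isolate. Compound diluted in DMSO to 1 mg/mL, and 3 μL spotted on the agar surface. Inhibition zone diameter measured after 24 h at 37 °C. Strains were maintained on Mueller−Hinton or blood agar.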
# Pseudomonas fluorescens = experiment: Antibacterial activity against Pseudomonas fluorescence A506 after 24 hrs by agar diffusion assay; type: functional, organism-based
# Pseudomonas aeruginosa = experiment: Antibacterial activity against Pseudomonas aeruginosa isolate I-10968 after 24 hrs by agar diffusion assay; type: functional, organism-based; method in brief: as §1
# [3] = system: Stenotrophomonas maltophilia; experiment: Antibacterial activity against Stenotrophomonas maltophilia isolate O-16451 after 24 hrs by agar diffusion assay; type: functional, organism-based; method in brief: as §1
# Corynebacterium xerosis = experiment: Antibacterial activity against Corynebacterium xerosis after 24 hrs by agar diffusion assay; type: functional, organism-based
# Staphylococcus aureus [4] = experiment: Antibacterial activity against methicillin-resistant Staphylococcus aureus isolate LT-1334 after 24 hrs by agar diffusion assay; type: functional, organism-based; method in brief: as §2
# Citrobacter freundii = experiment: Antibacterial activity against Citrobacter freundii isolate I-11090 after 24 hrs by agar diffusion assay; type: functional, organism-based; method in brief: as §1
# Staphylococcus aureus [5] = experiment: Antibacterial activity against methicillin sensitive Staphylococcus aureus isolate I-11574 after 24 hrs by agar diffusion assay; type: functional, organism-based; method in brief: as §1
# [6] = system: Agrobacterium tumefaciens; experiment: Antibacterial activity against Agrobacterium tumefaciens B6 after 24 hrs by agar diffusion assay; type: functional, organism-based
# [7] = system: Klebsiella pneumoniae subsp. ozaenae; experiment: Antibacterial activity against Klebsiella pneumoniae subsp. ozaenae isolate I-10910 after 24 hrs by agar diffusion assay; type: functional, organism-based; method in brief: as §1
# Escherichia coli [8] = experiment: Antibacterial activity against Escherichia coli isolate I-11276b after 24 hrs by agar diffusion assay; type: functional, organism-based; method in brief: as §1
# Erwinia amylovora = experiment: Antibacterial activity against Erwinia amylovora Ea153 after 24 hrs by agar diffusion assay; type: functional, organism-based
# Candida albicans [9] = experiment: Antifungal activity against Candida albicans isolate I-11301 after 24 hrs by agar diffusion assay; type: functional, organism-based
# Candida albicans [10] = experiment: Antifungal activity against Candida albicans isolate I-11134 after 24 hrs by agar diffusion assay; type: functional, organism-based
# Staphylococcus aureus [11] = experiment: Antibacterial activity against methicillin sensitive Staphylococcus aureus isolate 5185 after 24 hrs by agar diffusion assay; type: functional, organism-based; method in brief: as §1
# Micrococcus luteus = experiment: Antibacterial activity against Micrococcus luteus ATCC 4698 after 24 hrs by agar diffusion assay; type: functional, organism-based; details: NCTC 2665
# Escherichia coli [12] = experiment: Antibacterial activity against Escherichia coli isolate O-19592 after 24 hrs by agar diffusion assay; type: functional, organism-based; method in brief: as §1
# [13] = system: Arthrobacter crystallopoietes; experiment: Antibacterial activity against Arthrobacter crystallopoietes DSM 20117 after 24 hrs by microtiter plate broth dilution assay; details: Crystallibacter crystallopoietes, DSM 20117, 24 h
# Enterococcus faecium [14] = experiment: Antibacterial activity against Enterococcus faecium isolate I-11305b after 24 hrs by agar diffusion assay; type: functional, organism-based; method in brief: as §1
# [15] = system: Mycolicibacterium smegmatis; experiment: Antibacterial activity against Mycobacterium smegmatis after 24 hrs by agar diffusion assay; type: functional, organism-based
# [16] = system: Stenotrophomonas maltophilia; experiment: Antibacterial activity against Stenotrophomonas maltophilia isolate I-10717 after 24 hrs by agar diffusion assay; type: functional, organism-based; method in brief: as §1
# [17] = system: Agrobacterium tumefaciens; experiment: Antibacterial activity against Agrobacterium tumefaciens C58 after 24 hrs by agar diffusion assay; type: functional, organism-based
# Bacillus subtilis = experiment: Antibacterial activity against Bacillus subtilis 168 after 24 hrs by agar diffusion assay; type: functional, organism-based; details: subsp. subtilis str. 168
# Staphylococcus aureus [18] = experiment: Antibacterial activity against Staphylococcus aureus after 24 hrs by agar diffusion assay; type: functional, organism-based
# Listeria welshimeri = experiment: Antibacterial activity against Listeria welshimeri DSM 20650 after 24 hrs by agar diffusion assay; type: functional
# Priestia megaterium = experiment: Antibacterial activity against Bacillus megaterium Km after 24 hrs by agar diffusion assay; type: functional, organism-based
# Enterococcus faecium [19] = experiment: Antibacterial activity against Enterococcus faecium isolate I-11054 after 24 hrs by agar diffusion assay; type: functional, organism-based; method in brief: as §1
# Rhodococcus fascians = experiment: Antibacterial activity against Rhodococcus fascians A44A after 24 hrs by agar diffusion assay; type: functional, organism-based; details: Rhodococcoides fascians
# Staphylococcus simulans = experiment: Antibacterial activity against Staphylococcus simulans isolate 22 after 24 hrs by agar diffusion assay; type: functional, organism-based; method in brief: as §1
# [20] = system: Pseudomonas syringae pv. tomato str. DC3000; experiment: Antibacterial activity against Pseudomonas syringae DC3000 after 24 hrs by agar diffusion assay; type: functional
# Staphylococcus aureus [21] = experiment: Antibacterial activity against methicillin-resistant Staphylococcus aureus isolate LT-1338 after 24 hrs by agar diffusion assay; type: functional, organism-based; method in brief: as §2
smiles,measurement,setting,value
CCCCCCC[C@@H](O)CC(=O)N[C@H](CC(C)C)C(=O)N[C@H](CC(=O)O)C(=O)N[C@H](CCC(N)=O)C(=O)N[C@H](C(=O)N[C@H](CC(C)C)C(=O)N[C@H](CCC(N)=O)C(=O)N[C@@H]1COC(=O)[C@H]([C@@H](C)CC)NC(=O)[C@@H](CO)NC(=O)[C@H](CC(C)C)NC(=O)[C@H](CC(C)C)NC1=O)[C@H](C)CC,Activity,Staphylococcus aureus [1],inactive
same,Activity,[2],inactive
same,Activity,Pseudomonas fluorescens,inactive
same,Activity,Pseudomonas aeruginosa,inactive
same,Activity,[3],inactive
same,Activity,Corynebacterium xerosis,inactive
same,Activity,Staphylococcus aureus [4],inactive
same,Activity,Citrobacter freundii,inactive
same,Activity,Staphylococcus aureus [5],inactive
same,Activity,[6],inactive
same,Activity,[7],inactive
same,Activity,Escherichia coli [8],inactive
same,Activity,Erwinia amylovora,inactive
same,Activity,Candida albicans [9],inactive
same,Activity,Candida albicans [10],inactive
same,Activity,Staphylococcus aureus [11],inactive
same,Activity,Micrococcus luteus,inactive
same,Activity,Escherichia coli [12],inactive
same,MIC,[13],32 µg/mL
same,Activity,Enterococcus faecium [14],inactive
same,Activity,[15],inactive
same,Activity,[16],inactive
same,Activity,[17],inactive
same,Activity,Bacillus subtilis,inactive
same,Activity,Staphylococcus aureus [18],inactive
same,Activity,Listeria welshimeri,inactive
same,Activity,Priestia megaterium,inactive
same,Activity,Enterococcus faecium [19],inactive
same,Activity,Rhodococcus fascians,inactive
same,Activity,Staphylococcus simulans,inactive
same,Activity,[20],inactive
same,Activity,Staphylococcus aureus [21],inactive
